Here are results for 15 molecules from paper PMC12118959 (Toxicological Sciences, 2025).

Series [1] deals with 3D ECTs. Briefly: Contractility. The format is cell-based, human. Particulars: for MEC (minimum effective concentration), active force: serum-free, paced at 1 Hz, 15 min per concentration. In outline: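 Tissues were built from iCell cardiomyocytes plus human ventricular cardiac fibroblasts in hydrogel on Biowire II wires. After 30 min chamber equilibration, a 30-s baseline video was recorded, then a second one 10 min after a medium-pipetting step. Test compound in DMSO was added cumulatively at 3 or 4 rising concentrations (final DMSO 0.001–0.1%), 15 min each, with a 30-s video per concentration. n=6–9 tissues, one compound per tissue.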

Series [2] concerns 2D hiPSC-CMs. Briefly: Motion-field imaging contractility. Type of series: cell-based, human. Conditions: for MEC (minimum effective concentration), maximum contraction speed: serum-containing medium, concentration for 1.08-fold increase or 0.92-fold decrease. The essentials:
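Thawed iCell hiPSC-CMs were re-plated on day 7 onto a ~3 mm fibronectin spot and cultured 5–9 days at 37°C, 5% CO2, with serum-containing medium overnight before recording. Phase-contrast video at 4x, 150 frames/s, analysed by block-matching. After sham baseline, cumulative additions from 1,000-fold DMSO stocks (final DMSO 0.1–0.4% v/v), 15 min each, 10-s videos; 4–5 wells. MEC by four-parameter log fit, 1.08/0.92-fold cutoffs.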

In series [3] the test system is 2D hiPSC-CMs. Conditions: ref Okai et al. 2020; cited from earlier work.
Another series concerns hERG. Particulars: read-out: hERG IC50; ref Sube and Ertel 2017; cited from earlier work. In general terms: The hERG channel carries a current that helps repolarise heart muscle cells.
A further series has as its system CaV1.2. Conditions: read-out: CaV1.2 IC50; ref Ando et al. 2017; cited from earlier work.
The subject of the next series is NaV1.5. Particulars: read-out: NaV1.5 IC50; ref Wang et al. 2010; cited from earlier work.
For series [4], the system named is 3D ECTs. Particulars: read-out: EC50, positive inotropic effect; same 3D ECT model; ref Feric et al. 2019; cited from earlier work.
A further series relates to aligned hiPSC-CMs. Conditions: ref Satsuka et al. 2024; cited from earlier work.

Counter-ions that a name gives are not always drawn.

Broadly, the IC50 is the midpoint of a concentration-inhibition curve. In general, EC50 refers to the concentration at which the effect is half-maximal.

In the case of `CC(=O)Oc1ccccc1C(=O)O` [Aspirin, acetylsalicylic acid], in the series with 3D ECTs [1], the “Concentration up to which no effect on active force was observed” value (“Concentration up to which no effect” for short) was found to be 300 µM and the “MEC (minimum effective concentration), active force” value is recorded as greater than 300 µM. The “MEC (minimum effective concentration), maximum contraction speed” value in the series on 2D hiPSC-CMs [2] is on record as greater than 300 µM.
For `CC(CCc1ccc(O)cc1)NCCc1ccc(O)c(O)c1` (stereo not shown) [dobutamine], in the series on 2D hiPSC-CMs [3], the “Inotropic effect in 2D hiPSC-CMs (previous study)” value was “positive inotropic effect”.
In the case of `Cc1ccc(N(CC2=NCCN2)c2cccc(O)c2)cc1` [Phentolamine, phentolamine hydrochloride], the “Concentration up to which no effect” value in the series on 3D ECTs [1] is on record as 3.0 µM. The “MEC (minimum effective concentration), maximum contraction speed” value in the series with 2D hiPSC-CMs [2] is greater than 0.30 µM. The IC50 in the series with hERG is 0.85 µM.
Regarding `Nc1cc(-c2ccncc2)c[nH]c1=O` [Amrinone, amrinone], in the series on 2D hiPSC-CMs [2], the “MEC (minimum effective concentration), maximum contraction speed” value is given as greater than 100 µM.
Take `COc1ccc(Cl)cc1C(=O)NCCc1ccc(S(=O)(=O)NC(=O)NC2CCCCC2)cc1` [Glibenclamide, glyburide]: the “MEC (minimum effective concentration), active force” value with 3D ECTs [1] is recorded as greater than 100 µM. Besides, the “MEC (minimum effective concentration), maximum contraction speed” value in the series on 2D hiPSC-CMs [2] is reported as greater than 100 µM.
As for `O=C(CCCN1CCC(O)(c2ccc(Cl)cc2)CC1)c1ccc(F)cc1` [Haloperidol, haloperidol], in the series on 3D ECTs [1], the “MEC (minimum effective concentration), active force” value stood at 0.30 µM. For the same molecule, in the series on 2D hiPSC-CMs [2], the “Concentration at which irregular beating was induced” value is on record as “above 0.10 µM” and the “MEC (minimum effective concentration), maximum contraction speed” value is listed as greater than 0.10 µM. In the series on CaV1.2, the IC50 was 1.3 µM.
In the case of `CC(C)NCC(O)COc1cccc2ccccc12` (racemic) [Propranolol, (±)-propranolol hydrochloride], the “MEC (minimum effective concentration), active force” value in the series on 3D ECTs [1] is on record as 3.0 µM; in the series with 3D ECTs [1] (listed as propranolol), roughly 3 µM. Moreover, in the series on NaV1.5, the IC50 is 3 µM.
For the molecule `CN/C(=N/CCSCc1nc[nH]c1C)NC#N` [Cimetidine, cimetidine], in the series with 3D ECTs [1], the “Concentration up to which no effect” value came to 100 µM and the “MEC (minimum effective concentration), active force” value is on record as greater than 100 µM. Moreover, the “MEC (minimum effective concentration), maximum contraction speed” value in the series on 2D hiPSC-CMs [2] was greater than 100 µM.
On to `CN(C)C/C=C(/c1ccc(Br)cc1)c1cccnc1` [Zimelidine, zimelidine], for which the “Concentration up to which no effect” value in the series on 3D ECTs [1] is on record as 3.0 µM. Also, in the series on 2D hiPSC-CMs [2], the “MEC (minimum effective concentration), maximum contraction speed” value is reported as greater than 0.10 µM.
`Cc1[nH]c(=O)c(C#N)cc1-c1ccncc1` [milrinone]: the EC50 in the series on 3D ECTs [4] was 0.0016 µM. The “Inotropic effect in aligned hiPSC-CMs” value with aligned hiPSC-CMs is “remained undetectable”.
For the molecule `CC(C)NCC(O)c1ccc(O)c(O)c1` (stereo not shown) [Isoproterenol, isoproterenol], in the series with 3D ECTs [1], the “MEC, positive inotropic effect (active force)” value was “below 0.1 nM” and the “MEC (minimum effective concentration), active force” value is less than 0.00010 µM. Also, the “MEC, positive inotropic effect (maximum contraction speed)” value with 2D hiPSC-CMs [2] came out at 0.35 nM.
As for `C[C@H](CS)C(=O)N1CCC[C@H]1C(=O)O` [Captopril, captopril], in the series on 3D ECTs [1], the “Concentration up to which no effect” value stood at 100 µM and the “MEC (minimum effective concentration), active force” value is recorded as greater than 100 µM. Further, the “MEC (minimum effective concentration), maximum contraction speed” value in the series with 2D hiPSC-CMs [2] was greater than 100 µM.
As for `COc1ccc(-c2nc3ccc(C4=NNC(=O)CC4C)cc3[nH]2)cc1` (stereo not shown) [Pimobendan, pimobendan], the “MEC (minimum effective concentration), maximum contraction speed” value in the series with 2D hiPSC-CMs [2] is recorded as greater than 60 µM.
Regarding `CC[C@H](C)C(=O)O[C@H]1C[C@H](O)C=C2C=C[C@H](C)[C@H](CC[C@@H](O)C[C@@H](O)CC(=O)O)[C@H]21` [Pravastatin, pravastatin], in the series with 3D ECTs [1], the “Concentration up to which no effect” value was 100 µM and the “MEC (minimum effective concentration), active force” value is greater than 100 µM. Moreover, the “MEC (minimum effective concentration), maximum contraction speed” value in the series with 2D hiPSC-CMs [2] is given as greater than 100 µM.
Take `CCOc1ccccc1OCCN[C@H](C)Cc1ccc(OC)c(S(N)(=O)=O)c1` [Tamsulosin, tamsulosin]: in the series on 3D ECTs [1], the “Concentration up to which no effect” value was determined as 1.0 µM and the “MEC (minimum effective concentration), active force” value was found to be 3.0 µM. Moreover, in the series on 2D hiPSC-CMs [2], the “MEC (minimum effective concentration), maximum contraction speed” value is reported as greater than 3.0 µM.
